From paper PMC9385543 (International Journal for Parasitology: Drugs and Drug …, 2022)
Where two headings read alike, the source gives them in different places.

How the values were obtained:
[1] = system: Theileria equi; experiment: In vitro growth inhibitory assay of Theileria equi in MASP culture; format: cell-based; conditions: for in vitro growth inhibition versus control well: p < 0.05; for morphological changes observed in treated parasites: in vitro treatment, at 96 h, Giemsa-stained smears; for IC50: read-out: IC50 value for growth inhibition of T. equi
In short: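 T. equi-infected horse RBCs from MASP culture, diluted to 1% parasitaemia with uninfected ELISA-negative horse RBCs. Medium: M199 with 40% equine serum, antibiotics and 200 μM hypoxanthine. Test compounds at 1–200 μM or 125–1000 nM, triplicate wells, 96 h at 37 °C under 5% CO2/3% O2; drug medium renewed every 24 h. Percent parasitaemia followed over time; IC50 by curve fitting; two-way ANOVA with Bonferroni (p < 0.05).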

[2] = system: Theileria equi; experiment: Viability test; format: cell-based
In short: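 After 96 h exposure in the growth assay, treated or untreated infected RBCs were moved into drug-free complete medium with fresh uninfected horse RBCs. Cultured a further 72 h at 37 °C under micro-aerophilic gas, with medium replaced every 24 h. Parasite recrudescence/viability was scored on Giemsa-stained blood smears.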

[3] = system: horse RBCs; experiment: In vitro haemolytic assay; format: cell-based
[4] = In vitro cytotoxicity assay; format: cell-based, horse; conditions: horse, PHA-stimulated horse PBMCs
[5] = system: horse PBMCs; experiment: In vitro cytotoxicity assay; format: cell-based
[6] = 48 h, 72 h and 96 h, 250 nM–1000 nM

SMILES | in vitro growth inhibition versus control well ([1]; 24 h, 750 and 1000 nM) | in vitro growth inhibition versus control well [1, 6] | morphological changes observed in treated parasites [1] | IC50 ([1]; 96 h of culture) | parasite multiplication in the viability test ([2]; after 96 h treatment with 500 nM–1000 nM) | haemolytic activity on horse RBCs ([3]; highest concentration of 2000 μM) | in vitro growth inhibition versus control well ([1]; 24 h, 100 μM and 200 μM) | in vitro growth inhibition versus control well ([1]; 48 h, 72 h and 96 h, 5 μM–200 μM) | IC50 ([1]; Theileria equi, 96 h) | parasite multiplication in the viability test ([2]; after 96 h treatment with 50 μM–200 μM) | CC50 at 24 h [4] | Specific selective index (SSI) with respect to host's PBMC ([5]; CC50 on horse PBMCs / IC50 on T. equi) | cytotoxicity to horse PBMCs ([5]; highest concentration 1000 μM, 24 h) | haemolytic activity on horse RBCs ([3]; 10 μM–2000 μM, 90 min) | Specific selective index (SSI) with respect to host's RBC ([3]; CC50 on horse RBCs / IC50 on T. equi) | in vitro growth inhibition versus control well ([1]; 24 h, 500, 750 and 1000 nM) | parasite multiplication in the viability test ([2]; after 96 h treatment with 750 nM and 1000 nM)
CCCCCCCCCCCC[N+](C)(C)C.[Br-] [DDTAB, dodecyl trimethyl ammonium bromide] | significant difference | significant (p < 0.05) growth inhibition | devoid of internal structures, showing pycnotic and degenerative appearances | 0.47 µM | failed to multiply further | more | – | – | – | – | – | – | – | – | – | – | –
C[N+](C)(C)CCCCCCCCCC[N+](C)(C)C [DMB, Decamethonium bromide] | – | – | devoid of internal structures, showing pycnotic and degenerative appearances | – | – | – | significant difference | significant (p < 0.05) growth inhibition | 14 µM | failed to multiply further | 7200 µM | 514.50 | less than 10% | < 3% | 16035.38 | – | –
CCCCCCCCCC[N+](C)(C)C.[Br-] [DTAB, Decyl trimethyl ammonium bromide] | – | significant (p < 0.05) growth inhibition | devoid of internal structures, showing pycnotic and degenerative appearances | 0.558 µM | – | – | – | – | – | – | – | – | – | < 3% | – | significant difference | failed to multiply further
